Measured values published in PubChem BioAssay AID624467 (The Scripps Research Institute Molecular Screening Center, 2012).
Hit rate of the full screen: of about 360,000 compounds, about 3,600 (1%) were called active. The sample as a whole holds a higher share of actives than the screen did. A number with no mark means an inactive call.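 How the source made its calls: active means activation above the mean activation of all test compounds in the run plus 3 SD (cut at about 38% in these data); inactive means the rest.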

The molecules below were run against Trace amine-associated receptor 1 (Homo sapiens) (UniProt Q96RJ0) (assay: human TAAR1 agonists, primary screen, Fluo-8 calcium fluorescence, CHO RD-HGA16 cells (AID 624467)). Details: CHO RD-HGA16 TAAR1, Fluo-8 calcium fluorescence; at 3 µM; hits give high values; vehicle wells 0%, saturating PEA agonist 100%.
Trace amine-associated receptor 1 (Homo sapiens), sequence (Q96RJ0 whole entry, looked up): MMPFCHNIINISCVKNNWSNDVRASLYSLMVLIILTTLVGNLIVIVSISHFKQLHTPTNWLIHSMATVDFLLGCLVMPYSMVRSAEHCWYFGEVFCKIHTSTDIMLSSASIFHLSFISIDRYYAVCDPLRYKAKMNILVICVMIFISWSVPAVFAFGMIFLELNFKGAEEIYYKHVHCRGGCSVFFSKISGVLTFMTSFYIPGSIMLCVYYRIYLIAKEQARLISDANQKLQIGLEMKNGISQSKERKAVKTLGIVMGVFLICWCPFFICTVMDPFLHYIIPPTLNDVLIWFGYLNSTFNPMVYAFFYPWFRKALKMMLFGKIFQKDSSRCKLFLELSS
Method in brief: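 Test system: RD-HGA16 (CHO) cells co-expressing Gα16 and hTAAR1; dosing: one-point dosing at 3 µM (nominal); timing: 17-24 h seeding, 75 min 37 °C dye, 30 min RT; signal: kinetic Fluo-8 calcium fluorescence; read-out basis: % activation relative to PEA EC100 response; controls: DMSO and PEA EC100; replicates: n 1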
For `CC[C@H](NC(=O)[C@H](Cc1ccccc1)NC(=O)[C@H]1O[C@@H](n2cnc3c(=O)[nH]c(N)nc32)[C@H](O)[C@@H]1O)c1ccccc1`, the activation was 12.6%.
With `Cc1ccccc1-c1nc(CS(=O)(=O)CC(=O)N2CCc3ccccc3C2)c(C)o1` the activation was 45.5% (active).
Work on `CC(=O)N(CC(O)CO)c1c(I)c(C(=O)NCC(O)CO)c(I)c(C(=O)NCC(O)CO)c1I` (stereo not drawn) yielded an activation of 0.12%.
With `O=C(OCCOc1ccccc1F)c1cc(S(=O)(=O)N2CCOCC2)ccc1F` the activation was 3.93%.
`C[C@@H](CN1C2=NC[C@@H](Cc3ccccc3)N2C[C@H]1Cc1ccc(O)cc1)NC(=O)CCC1CCCCC1` was tested, and the activation was -0.01%.
`O=C(Nc1ccc2ccccc2c1)/C(=C\c1ccc2c(c1)OCO2)NC(=O)c1ccco1` gave an activation of -0.26%.
`COc1ccc(N2C(=O)CC(Nc3ccc(F)cc3)C2=O)c([N+](=O)[O-])c1` (stereo not drawn) showed an activation of 2.14%.
`CCCN1CNC(=S)N(CCc2ccccc2)C1` was tested, and the activation was 4.93%.
For `O=c1cnnc(Nc2ccccc2)[nH]1`, the activation was 53% (active).
In the case of `CC(C)OC(=O)c1cc(NC(=O)C2C3CCC(O3)C2C(=O)O)cc(C(=O)OC(C)C)c1` (stereo not drawn), the activation is reported as -0.82%.
`CC(C)(C)NC(=O)c1cccc(NC(=O)Cc2ccc(Br)cc2)c1` showed an activation of 2.23%.
In the case of `COc1cc(OC)c(-n2cc(-c3ccc(Cl)cc3)[nH]c2=O)cc1Cl`, the activation is reported as 135% (active).
In the case of `Cc1cc(Br)cn2c(Cc3ccccc3C(F)(F)F)c(-c3ccc(C#N)cc3)nc12`, the activation is reported as 0.31%.
`COc1ccc(C(CNC(=O)c2cccc(S(=O)(=O)Nc3ccccc3Cl)c2)N2CCOCC2)cc1` (stereo not drawn) gave an activation of -1.44%.
Work on `COc1ccc(NC(=O)C2C3CCC(O3)C2C(=O)O)cc1OC` (stereo not drawn) yielded an activation of 2.71%.
Work on `CCCNC(=O)CCc1c(C)nc2c(c(C)nn2-c2ccccc2)c1C` yielded an activation of 1.73%.
With `COc1ccc(Nc2ncc(F)c(N3CCOCC3)n2)cc1` the activation was 6.99%.
For `O=C(/C=C/c1ccco1)NC(=S)N1CCCCC1`, the activation was 1.82%.
`CC1(C)c2[nH]c3ccccc3c2C[C@H]2C(=O)N(N)CC(=O)N21` gave an activation of 4.18%.
For `c1ccc2c(c1)OCC(CNc1ncnc3nc[nH]c13)O2` (stereo not drawn), the activation was 225% (active).
`NC(=O)COc1ccc(/C=N/NC(=O)C2CCCN2S(=O)(=O)c2ccc(Cl)cc2)cc1` (stereo not drawn) gave an activation of 5.15%.
`O=C(NCCc1ccc(Cl)cc1)C1CCCN1C(=O)NCc1ccccc1` (stereo not drawn) was tested, and the activation was -0.77%.
In the case of `COC(=O)[C@]12C[C@H](CC(=O)NCc3ccc(OC)c(OC)c3)C(=O)N(Cc3ccccc3)C1=C[C@H](C(C)C)O[C@@H]2C1CC1`, the activation is reported as -0.82%.
For `COc1ccc(C2/C=C\CN(CC(C)C)CC(=O)N2Cc2ccc(F)cc2)cc1` (stereo not drawn), the activation was -1.75%.
In the case of `CCCCOc1ccc(CSC(=N)N)cc1[N+](=O)[O-]`, the activation is reported as 68.2% (active).
`COc1ccc(CCNC(=O)COC(=O)c2cc(=O)c3ccccc3o2)cc1` showed an activation of 17.5%.
For `CSCCC(NS(=O)(=O)c1ccc2c(c1)oc(=O)n2C)C(=O)NC1CCCc2ccccc21` (stereo not drawn), the activation was 4.94%.
For `Cc1nc2ccccc2n1CC(=O)N/N=C/c1cccs1`, the activation was 41% (active).
With `Cc1ccc(OC(=O)c2cncc(Br)c2)c(C)c1` the activation was 6.31%.
`CC(C)[C@@H](C)/C=C/[C@@H](C)[C@H]1CC[C@@H]2[C@]1(C)CCC1[C@]23C=C[C@]2(C[C@@H](O)CC[C@]12C)N(c1ccc([N+](=O)[O-])cn1)O3` (stereo partly drawn) gave an activation of -0.81%.
In the case of `COCCNC(=O)c1cc2c(Br)ccc(Br)c2nc1N`, the activation is reported as 0.74%.
`Cc1ccc(NC(=O)CN2CCc3ccccc3C2)cc1C` showed an activation of 9.67%.
Molecule `CCC(C)C(N=C1NS(=O)(=O)c2ccccc21)C(=O)N1CCC(C)CC1` (stereo not drawn) has an activation of 5.5%.
`Cc1ccc2nc(CN(C)C(=O)[C@@H](Cc3ccccc3)NC(=O)[C@H]3O[C@@H](n4ccc(=O)[nH]c4=O)[C@H](O)[C@@H]3O)[nH]c2c1` showed an activation of 1.15%.
With `COc1ccccc1CNS(=O)(=O)c1c(C)[nH]c(C)c1C(=O)N1CCCCC1` the activation was 0.59%.
Work on `Cc1ccc(-c2nnc(SCC(=O)N/N=C/c3cccs3)n2-c2ccc(C)cc2)cc1` yielded an activation of 2.56%.
`CCN(CC)CCCC(C)n1c2nc(=O)[nH]c(=O)c-2nc2cc(Cl)ccc21` (stereo not drawn) was tested, and the activation was 244% (active).
Work on `COc1ccc(Cn2c(-c3ccc(Cl)cc3)c[n+]3ccccc23)cc1` yielded an activation of 12.9%.
`C[C@H]1[C@H](c2ccccc2)Oc2cc(Br)ccc2S(=O)(=O)N1Cc1cccc(F)c1` showed an activation of 2.18%.
For `C[C@H](NC(=O)c1ccccc1)C(=O)OCC(=O)c1c[nH]c2ccccc12`, the activation was 70% (active).
For `N#CCSc1ccccc1NC(=O)CN1C(=O)NC(CCc2ccccc2)C1=O` (stereo not drawn), the activation was 4.54%.
`CCCCCCCCN1C(=O)[C@@H](CC(=O)NCCCC)C[C@@]2(C(=O)OC)C1=C[C@H](C(C)(C)C)O[C@@H]2C` gave an activation of -1.86%.
In the case of `CCOC(=O)C1=C(O)/C(=C/c2cc(C)n(-c3ccccc3)c2C)N=C1C`, the activation is reported as 8.89%.
`O=C(NCc1ccccc1)[C@@H]1CCCN1C(=O)[C@H]1CCCN1C(=O)c1cccc(Cl)c1` gave an activation of -0.12%.
`COc1ccc(CCN(C)C(=O)C23CC4CC(CC(Cl)(C4)C2)C3)cc1OC` gave an activation of -1.21%.
With `CCOC(=O)c1c(N)c(C#N)nn1-c1ccccc1C(=O)OC` the activation was 1.23%.
For `Cc1nc(C(=O)Nc2ccc(Cl)cc2)sc1C1(C)CC(c2ccccc2)=NO1` (stereo not drawn), the activation was 5.24%.
`COC(=O)Cc1nnn2c1[C@H](C)[C@H](c1ccccc1[N+](=O)[O-])OCC2` gave an activation of 1.43%.
With `COc1ccc(CC(N)c2csc(NC(=O)Nc3ccc(C(C)C)cc3)n2)cc1` (stereo not drawn) the activation was 47.2% (active).
`COc1ccc(C(=O)NC(=O)CSc2nnc(-c3ccco3)n2-c2ccccc2)cc1` showed an activation of 1.34%.
With `O=C(Nc1ccccc1)c1ccc2nsnc2c1` the activation was -0.47%.
For `Nc1[nH]c(C(=O)c2ccc(Br)cc2)c(-c2ccc3c(c2)OCO3)c1C(=O)NCCc1c[nH]c2ccccc12`, the activation was 6.41%.
In the case of `Cc1ccc(NC(=O)Cn2sc3ccccc3c2=O)cc1`, the activation is reported as 37.5% (active).
In the case of `COC(=O)c1c(-c2ccc(OC)cc2)c2c(c3c4cc(OC)ccc4n(S(=O)(=O)c4ccc(F)cc4)c13)C(=O)N(C)C2`, the activation is reported as -0.58%.
For `Cc1cc2nc3c(=O)[nH]c(=O)nc-3n(C[C@H](O)[C@H](O)[C@H](O)CO)c2cc1C`, the activation was 45.3% (active).
In the case of `c1ccc(-c2csc(N3CCc4ccccc4C3)n2)cc1`, the activation is reported as 73% (active).
Molecule `O=S(=O)(Cc1cc(Sc2ccccc2)nc(-c2ccccc2)n1)c1ccccc1` has an activation of 11.3%.
In the case of `CC1(C(=O)NS(=O)(=O)c2cccc(F)c2)CCN1C(=O)c1cccc2ccccc12` (stereo not drawn), the activation is reported as -0.17%.
For `COc1ccc(C(=O)OCC(=O)NCC2CCCO2)cc1[N+](=O)[O-]` (stereo not drawn), the activation was -0.84%.
With `COc1ccc(OC)c(C(C)NC(=S)Nc2ccc(S(=O)(=O)Nc3ncccn3)cc2)c1` (stereo not drawn) the activation was 1.66%.
`NS(=O)(=O)c1ccc(NC(=S)NC(=O)c2cccnc2)cc1` gave an activation of 0.75%.
`S=C(Nc1cccc(Br)c1)N1CCn2cccc2C1c1cccnc1` (stereo not drawn) showed an activation of 11.1%.
For `O=C(Nc1ccccc1)Nc1nnc(COc2ccccc2F)s1`, the activation was 49.8% (active).
With `Cc1ccc(Cn2c(C)c(C(=O)NCc3ccccc3C(F)(F)F)sc2=O)cc1` the activation was 0.22%.
`O=C(c1cc(-c2cccc(O)c2)on1)N1CCc2ccccc2C1` showed an activation of 31.8%.
`COc1ccc(C2=CN(Cc3ccccc3)C(c3ccc(OC)cc3)CC2=O)cc1` (stereo not drawn) was tested, and the activation was -1.8%.
Work on `CCc1ccc(NC(=O)N2CCc3ccccc3C2)cc1` yielded an activation of 31%.
In the case of `CC(C)(C)NC(=O)NC(=O)COC(=O)Cc1ccc(Cl)cc1Cl`, the activation is reported as -2.34%.
In the case of `Cc1c(CNCCc2ccccc2)c(C(=O)O)c(C)n1-c1ccccc1`, the activation is reported as 78.1% (active).
Molecule `Cc1cc(=O)oc2c(C)c(OCC(=O)NCCc3ccc(S(N)(=O)=O)cc3)ccc12` has an activation of 0.73%.
For `O=[N+]([O-])c1cc(S(=O)(=O)NCCc2ccccn2)ccc1Cl`, the activation was 68.6% (active).
With `NC(=O)C1=C[C@H](c2csc3ccccc23)C[C@H](OCc2ccc(CO)cc2)O1` the activation was 60.3% (active).
With `Cc1ccc(NC(=O)CN2C(=O)NC(C)(c3ccc(Cl)cc3)C2=O)c(Br)c1` (stereo not drawn) the activation was 42.4% (active).
`O=C(NCC(c1ccco1)N1CCc2ccccc2C1)c1ccccc1Cl` (stereo not drawn) showed an activation of 12.4%.
Work on `CCCOC(=O)c1ccc(N2C(=O)c3ccccc3C2=O)cc1` yielded an activation of -1.04%.
`COc1cc(NS(=O)(=O)c2ccc(NC(=S)NC(=O)c3ccccc3)cc2)nc(OC)n1` gave an activation of -5.7%.
With `CC(C)(C)n1ncc2c(=O)n(Cc3ccc(Cl)cc3)cnc21` the activation was 11.1%.
Molecule `COC(=O)[C@]12C[C@H](CC(=O)NCCCCc3ccccc3)C(=O)N(Cc3ccc4c(c3)OCO4)C1=C[C@H](C(C)(C)C)O[C@@H]2C` has an activation of 5.91%.
For `O=C(Cn1c(N2CCN(C/C=C/c3ccccc3)CC2)nc2ccccc21)c1ccccc1`, the activation was 7.57%.
Work on `CCn1cc(CN2CCCC(CNS(=O)(=O)Cc3ccccc3)C2)cn1` (stereo not drawn) yielded an activation of 0.93%.
`CC(=O)C1=C(C)N(Cc2ccccc2)C(=S)NC1c1cccc(Br)c1` (stereo not drawn) gave an activation of -0.24%.
`CC(C)N(Cc1nnc(-c2ccccc2Br)o1)C(=O)c1cc(Cl)nc2ccccc12` was tested, and the activation was 4.53%.
`COC(=O)c1ccc2nc(-c3cccc(Br)c3)c(Cc3ccccc3C(F)(F)F)n2c1` showed an activation of 4.12%.
With `Cc1[nH]nc2c1C(c1ccc(Br)cc1)NC2=O` (stereo not drawn) the activation was 0.5%.
In the case of `COc1cc2c(cc1OC)CN(C(C)C(=O)Nc1cccc(S(=O)(=O)N3CCOCC3)c1)CC2` (stereo not drawn), the activation is reported as 0.59%.
`Clc1cccc2c1C1CC2CCN1Cc1ccccc1` (stereo not drawn) was tested, and the activation was -1.9%.
With `CC1(C(=O)NS(=O)(=O)c2cccc(OC(F)F)c2)CCN1C(=O)COc1ccc(Cl)cc1` (stereo not drawn) the activation was 1.84%.
In the case of `COc1cccc(NC(=O)Nc2nnc(N3CCCCC3C)s2)c1` (stereo not drawn), the activation is reported as 0.7%.
